These results are taken from ChEMBL document CHEMBL5053511, “Discovery of a Novel BCL-XL PROTAC Degrader with Enhanced BCL-2 Inhibition” (J Med Chem, 2021).

Test [1] deals with T1, von Hippel-Lindau disease tumor suppressor/Bcl-2-like protein 1 (Homo sapiens, UniProt Q07817+P40337). The test can be described thus: Protac activity at VHL/BCL-XL in human MOLT-4 cells assessed as induction of BCL-XL degradation at 10 uM pretreated with MG-132 followed by compound treatement measured after 12 hrs by Western blot analysis. The class given is cell-based. A digest of the protocol:
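MOLT-4 cells were pretreated with 10 µM VHL-032 or 1 µM MG-132, followed by 12 h compound treatment. BCL-XL and β-actin were immunoblotted; blots representative of three experiments.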
Target sequence in this assay (P40337 whole entry, looked up): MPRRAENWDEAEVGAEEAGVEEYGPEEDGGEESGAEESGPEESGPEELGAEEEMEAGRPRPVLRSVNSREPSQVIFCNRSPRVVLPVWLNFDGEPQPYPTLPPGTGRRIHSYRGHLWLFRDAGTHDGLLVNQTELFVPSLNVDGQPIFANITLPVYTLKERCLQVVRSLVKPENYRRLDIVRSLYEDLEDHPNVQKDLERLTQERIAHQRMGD
Target sequence in this assay (Q07817 whole entry, looked up): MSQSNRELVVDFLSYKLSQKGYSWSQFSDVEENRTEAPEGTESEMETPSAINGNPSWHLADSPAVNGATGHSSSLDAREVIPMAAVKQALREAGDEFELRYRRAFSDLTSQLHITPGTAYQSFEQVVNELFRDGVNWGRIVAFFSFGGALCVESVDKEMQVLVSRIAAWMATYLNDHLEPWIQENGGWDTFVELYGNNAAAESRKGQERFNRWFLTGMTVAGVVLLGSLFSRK

Test [2] deals with T1, von Hippel-Lindau disease tumor suppressor/Bcl-2-like protein 1. As to the kind of experiment: Protac activity at VHL/BCL-XL in human platelets assessed as decrease in BCL-XL protein level at up to […] measured after 16 hrs by Western blot analysis. The following applies: Platelet. An outline of the steps:
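Washed human platelets were treated for 16 h at a range of concentrations, and BCL-XL was measured by western blotting.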
Target sequence in this assay (P40337 whole entry, looked up): as the sequence (P40337 whole entry, looked up) above
Target sequence in this assay (Q07817 whole entry, looked up): as the sequence (Q07817 whole entry, looked up) above

For test [3] the target is unchanged. The test can be described thus: Protac activity at VHL/BCL-XL in human RS4-11 cells assessed as decrease in BCL-XL protein level by densitometric analysis. The class given is cell-based. An outline of the steps:
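MOLT-4 or RS4;11 cells were treated at a range of concentrations for 16 h. BCL-XL was immunoblotted with β-actin loading control, and band densitometry was normalised to β-actin. Mean ± SD of three independent experiments in triplicate.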
Target sequence in this assay (Q07817 whole entry): as the sequence (Q07817 whole entry, looked up) above
Target sequence in this assay (P40337 whole entry): as the sequence (P40337 whole entry, looked up) above

Test [4] relates to MOLT-4. As to the kind of experiment: Cytotoxicity against human MOLT-4 cells assessed as reduction in cell viability measured after 48 hrs by MTS assay. The class given is functional, cell-based. The following applies: MOLT-4, 48 h.
Test [5] concerns MOLT-4. The test can be described thus: Induction of apoptosis in human MOLT-4 cells assessed as […] in cleaved caspase-3 level at up to 1000 nM measured after 16 hrs by immunoblotting analysis. The class given is functional, cell-based. A digest of the protocol: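 MOLT-4 cells were treated at a range of concentrations for 16 h. Lysates were immunoblotted for cleaved and full caspase-3, cleaved and full PARP, and β-actin; blots representative of three experiments.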

In test [6] the test system is MOLT-4. As to the kind of experiment: Induction of apoptosis in human MOLT-4 cells assessed as early apoptotic cells at 10 nM measured after 48 hrs by annexinV-FITC/propidium iodide staining based flow cytometry (reference value: 2%). The class given is functional.
The subject of test [7] is MOLT-4. As to the kind of experiment: Induction of apoptosis in human MOLT-4 cells assessed as late apoptotic cells at 10 nM measured after 48 hrs by annexinV-FITC/propidium iodide staining based flow cytometry (reference value: 1%). The class given is functional.
The test system of test [8] is MOLT-4. The test can be described thus: Induction of apoptosis in human MOLT-4 cells assessed as early apoptotic cells at 10 nM measured after 48 hrs in presence of QVD by annexinV-FITC/propidium iodide staining based flow cytometry (reference value: 2%). The class given is functional.
Test [9] addresses Bcl-2-like protein 1 (Homo sapiens, UniProt Q07817). As to the kind of experiment: Displacement of biotin-tagged LWAAQRYGRELRRMSDEFEGSFKGL from human BCL-XL expressed in Escherichia coli measured after 2 hrs by AlphaScreen assay. An outline of the steps: (§1)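 AlphaScreen displacement, run with or without VCB. Anti-His acceptor beads were added for 1 h at room temperature, then streptavidin donor beads for 30 min in the dark. Ki was fitted by one-site competitive model from peptide concentration and measured Kd values; reported as mean ± SD of at least two experiments in triplicate.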

For test [10], the target named is Apoptosis regulator Bcl-2 (Homo sapiens, UniProt P10415). The test can be described thus: Displacement of biotin-tagged MRPEPATIAQELRRIGDEFNA from C-terminal His-tagged human BCL-2 (1` to 211 residues) expressed in Escherichia coli measured after 2 hrs by AlphaScreen assay. A digest of the protocol:
as §1

Test [11] is described as follows: Binding affinity to human BCL-XL expressed in Escherichia coli/recombinant human VHL (54 to end residues) fused to human N-terminal GST-tagged elongin-C/elongin -B/N-terminal His-tagged CUL2/Rbx1 expressed in baculovirus infected Sf21 insect cells measured after 2 hrs by AlphaScreen assay. A digest of the protocol:
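AlphaScreen displacement, run with or without VCB. Biotin-Bim (80 nM, for BCL-2) or biotin-Bad (16 nM, for BCL-XL) was combined with serially diluted compound and 6×His protein in 25 mM HEPES pH 7.5, 100 mM NaCl, 0.1% BSA, 0.005% Tween 20. Anti-His acceptor beads were added for 1 h at room temperature, then streptavidin donor beads for 30 min in the dark. Ki was fitted by one-site competitive model from peptide concentration and measured Kd values; reported as mean ± SD of at least two experiments in triplicate.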

A short description of test [12]: Binding affinity to C-terminal His-tagged human BCL-2 (1 to 211 residues) expressed in Escherichia coli/recombinant human VHL (54 to end residues) fused to human N-terminal GST-tagged elongin-C/elongin -B/N-terminal His-tagged CUL2/Rbx1 expressed in baculovirus infected Sf21 insect cells assessed as ternary complex formation at up to 100000 nM measured after 30 mins by AlphaLISA assay. A digest of the protocol: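 Cell-free ternary complex AlphaLISA: 6×His-tagged BCL-XL, BCL-2 or MCL-1 (20 nM) mixed with serially diluted compound (4× dilution) and GST-VCB (20 nM) in 25 mM HEPES pH 7.5, 100 mM NaCl, 0.1% BSA, 0.005% Tween 20. After 30 min at room temperature, glutathione donor beads were added for 15 min, then anti-His acceptor beads for 45 min in the dark. Luminescence was plotted against log compound concentration.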

In test [13] the target is T1, von Hippel-Lindau disease tumor suppressor/Bcl-2-like protein 1. As to the kind of experiment: Binding affinity to Halo-tagged VHL/HiBiT-tagged BCL-XL (unknown origin) expressed in HEK293T cells assessed as ternary complex formation at up to 100000 nM measured after 6 hrs by NanoBRET assay. The class given is cell-based. A digest of the protocol:
(§2)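 NanoBRET in live HEK 293T cells. Cells were transfected with HaloTag-VHL (1 µg), HiBit-BCL-XL or HiBit-BCL-2 (10 ng) and LgBit (10 ng). After 24 h they were seeded at 2×10^4 per well in Opti-MEM with 4% FBS, with or without HaloTag 618 ligand, and held overnight. Serial compound doses were given for 6 h at 37 °C, then Nano-Glo substrate was added and mBRET ratios read. Mean ± s.e.m. of two experiments in triplicate.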
Target sequence in this assay (P40337 whole entry, looked up): as the sequence (P40337 whole entry, looked up) above
Target sequence in this assay (Q07817 whole entry, looked up): as the sequence (Q07817 whole entry, looked up) above

Test [14] concerns the target T2, von Hippel-Lindau disease tumor suppressor/Apoptosis regulator Bcl-2 (Homo sapiens) (UniProt P10415+P40337). The test can be described thus: Binding affinity to Halo-tagged VHL/HiBiT-tagged BCL-2 (unknown origin) expressed in HEK293T cells assessed as ternary complex formation at up to 100000 nM measured after 6 hrs by NanoBRET assay. The class given is cell-based. An outline of the steps: as §2

For test [15], the system named is RS4-11. As to the kind of experiment: Cytotoxicity against human RS4-11 cells assessed as reduction in cell viability measured after 48 hrs in presence of VHL-032 by MTS assay. The following applies: RS4-11, 48 h. The class given is functional, cell-based. A digest of the protocol:
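RS4;11 cells were pretreated with 10 µM VHL-032, then exposed to compound for 48 h. Viability was read by MTS; three independent experiments in triplicate.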

For test [16], the target named is T2, von Hippel-Lindau disease tumor suppressor/Apoptosis regulator Bcl-2 (Homo sapiens). The test can be described thus: Binding affinity to VHL/BCL-2 in human RS4-11 cells assessed as ternary complex formation at up to 300 nM measured after 12 hrs by immunoprecipitation assay. The class given is cell-based.
Test [17] addresses T1, von Hippel-Lindau disease tumor suppressor/Bcl-2-like protein 1. As to the kind of experiment: Binding affinity to VHL/ BCL-XL in human RS4-11 cells assessed as ternary complex formation at up to 300 nM measured after 12 hrs in presence of VHL-032 by immunoprecipitation assay. The class given is cell-based.
Target sequence in this assay (P40337 whole entry, looked up): as the sequence (P40337 whole entry, looked up) above
Target sequence in this assay (Q07817 whole entry, looked up): as the sequence (Q07817 whole entry, looked up) above

Active and inactive are the calls of the source. The rule behind the calls is not given here.

T2 sequence (P10415 whole entry, looked up): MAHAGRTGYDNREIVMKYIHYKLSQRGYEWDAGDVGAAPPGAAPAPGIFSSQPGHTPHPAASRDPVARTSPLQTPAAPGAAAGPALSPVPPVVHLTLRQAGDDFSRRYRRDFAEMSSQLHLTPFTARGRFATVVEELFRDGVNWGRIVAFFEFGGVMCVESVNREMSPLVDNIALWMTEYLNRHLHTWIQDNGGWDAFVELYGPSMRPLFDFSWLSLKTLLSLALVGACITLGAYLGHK
T2 sequence (P40337 whole entry, looked up): as the sequence (P40337 whole entry, looked up) above
Apoptosis regulator Bcl-2, sequence (P10415 whole entry): as the sequence (P10415 whole entry, looked up) above
Bcl-2-like protein 1, sequence (Q07817 whole entry): as the sequence (Q07817 whole entry, looked up) above

As for `Cc1ncsc1-c1ccc([C@H](C)NC(=O)[C@@H]2C[C@@H](O)CN2C(=O)[C@@H](NC(=O)CCCCCCCCC(=O)NC[C@]2(C)CCC(c3ccc(Cl)cc3)=C(CN3CCN(c4ccc(C(=O)NS(=O)(=O)c5ccc(N[C@H](CCN6CCOCC6)CSc6ccccc6)c(S(=O)(=O)C(F)(F)F)c5)cc4)CC3)C2)C(C)(C)C)cc1`, the outcome in test [1], in test [2] and in test [17] was inactive. In addition, the DC50 in [3] turned out to be 11.6 nM. In addition, the IC50 amounted to 15.9 nM in [4] and 209 nM in [15]. Besides, the outcome in [5], in [12], in test [13], in [14] and in [16] was Active. For the same molecule, the Activity in test [6] came to 25%; in test [7], 21%; in test [8] it was 1%. Also, affinity in test [9] was put at a Ki of 2.59 nM. Besides, the Kd in test [10] stood at 1.22 nM; in [11] it was 0.65 nM.
